We go through six compounds from ChEMBL document CHEMBL2150950, “Effect of 4-aryl-2-methyl-5-nitro-1,4-dihydropyridine-3-carboxylates on the guinea pig papillary muscle and isolated human vena saphena magna that is used for coronary artery bypass grafting” (2011).

Structures are written as SMILES. Calls of active or inactive are those of the source. The rule behind the calls is not given here.

Assay [1] can be described thus: Ionotropic effect in guinea pig right ventricle papillary muscles assessed as contraction force at 10^-6 M by force transduction assay relative to untreated control (reference value: 100%). The class given is functional, Cavia porcellus, Papillary muscle.
A short description of assay [2]: Ionotropic effect in guinea pig right ventricle papillary muscles assessed as contraction force at 10^-7 M by force transduction assay relative to untreated control (reference value: 100%). The class given is functional, Cavia porcellus, Papillary muscle.
Assay [3] is described as follows: Ionotropic effect in guinea pig ventricle papillary muscles assessed as lengthening of 90% repolarized cardiac action potential duration time at 10^-4 M by microelectrode technique relative to untreated control (reference value: 132 to 176 APD50 ms). In kind it is functional, Cavia porcellus, Papillary muscle.
Assay [4] is described as follows: Ionotropic effect in guinea pig ventricle papillary muscles assessed as lengthening of 90% repolarized cardiac action potential duration time at 10^-5 M by microelectrode technique relative to untreated control (reference value: 132 to 176 APD50 ms). In kind it is functional, Cavia porcellus, Papillary muscle.
Assay [5] is described as follows: Ionotropic effect in guinea pig ventricle papillary muscles assessed as lengthening of 90% repolarized cardiac action potential duration time at 10^-6 M by microelectrode technique relative to untreated control (reference value: 132 to 176 APD50 ms). In kind it is functional, Cavia porcellus, Papillary muscle.
Assay [6] can be described thus: Ionotropic effect in guinea pig ventricle papillary muscles assessed as lengthening of 90% repolarized cardiac action potential duration time at 10^-7 M by microelectrode technique relative to untreated control (reference value: 132 to 176 APD50 ms). In kind it is functional, Cavia porcellus, Papillary muscle.
A short description of assay [7]: Ionotropic effect in guinea pig ventricle papillary muscles assessed as lengthening of 50% repolarized cardiac action potential duration time at 10^-4 M by microelectrode technique relative to untreated control (reference value: 132 to 176 APD50 ms). In kind it is functional, Cavia porcellus, Papillary muscle.
Assay [8] in a line: Ionotropic effect in guinea pig ventricle papillary muscles assessed as lengthening of 50% repolarized cardiac action potential duration time at 10^-5 M by microelectrode technique relative to untreated control (reference value: 132 to 176 APD50 ms). In kind it is functional, Cavia porcellus, Papillary muscle.
Assay [9] can be described thus: Ionotropic effect in guinea pig ventricle papillary muscles assessed as lengthening of 50% repolarized cardiac action potential duration time at 10^-6 M by microelectrode technique relative to untreated control (reference value: 132 to 176 APD50 ms). The class given is functional, Cavia porcellus, Papillary muscle.
A short description of assay [10]: Ionotropic effect in guinea pig ventricle papillary muscles assessed as lengthening of 50% repolarized cardiac action potential duration time at 10^-7 M by microelectrode technique relative to untreated control (reference value: 132 to 176 APD50 ms). In kind it is functional, Cavia porcellus, Papillary muscle.
A short description of assay [11]: Ionotropic effect in guinea pig ventricle papillary muscles assessed as lengthening of 25% repolarized cardiac action potential duration time at 10^-4 M by microelectrode technique relative to untreated control (reference value: 84 to 104 APD25 ms). In kind it is functional, Cavia porcellus, Papillary muscle.
The nature of assay [12]: Ionotropic effect in guinea pig ventricle papillary muscles assessed as lengthening of 25% repolarized cardiac action potential duration time at 10^-5 M by microelectrode technique relative to untreated control (reference value: 84 to 104 APD25 ms). In kind it is functional, Cavia porcellus, Papillary muscle.
Assay [13] can be described thus: Ionotropic effect in guinea pig ventricle papillary muscles assessed as lengthening of 25% repolarized cardiac action potential duration time at 10^-6 M by microelectrode technique relative to untreated control (reference value: 84 to 104 APD25 ms). In kind it is functional, Cavia porcellus, Papillary muscle.
Assay [14] is described as follows: Ionotropic effect in guinea pig ventricle papillary muscles assessed as lengthening of 25% repolarized cardiac action potential duration time at 10^-7 M by microelectrode technique relative to untreated control (reference value: 84 to 104 APD25 ms). In kind it is functional, Cavia porcellus, Papillary muscle.
A short description of assay [15]: Ionotropic effect in guinea pig ventricle papillary muscles assessed as lengthening of 10% repolarized cardiac action potential duration time at 10^-4 M by microelectrode technique relative to untreated control (reference value: 37 to 47 APD10 ms). In kind it is functional, Cavia porcellus, Papillary muscle.
Assay [16] can be described thus: Ionotropic effect in guinea pig ventricle papillary muscles assessed as lengthening of […] cardiac action potential duration time at 10^-5 M by microelectrode technique relative to untreated control (reference value: 37 to 47 […] ms). The class given is functional, Cavia porcellus, Papillary muscle.
Assay [17] can be described thus: Ionotropic effect in guinea pig ventricle papillary muscles assessed as lengthening of 10% repolarized cardiac action potential duration time at 10^-6 M by microelectrode technique relative to untreated control (reference value: 37 to 47 APD10 ms). In kind it is functional, Cavia porcellus, Papillary muscle.
Assay [18] in a line: Ionotropic effect in guinea pig ventricle papillary muscles assessed as lengthening of 10% repolarized cardiac action potential duration time at 10^-7 M by microelectrode technique relative to untreated control (reference value: 37 to 47 APD10 ms). In kind it is functional, Cavia porcellus, Papillary muscle.
Assay [19] can be described thus: Ionotropic effect in guinea pig right ventricle papillary muscles assessed as contraction force at 10^-4 M by force transduction assay relative to untreated control (reference value: 100%). In kind it is functional, Cavia porcellus, Papillary muscle.
A short description of assay [20]: Ionotropic effect in guinea pig right ventricle papillary muscles assessed as contraction force at 10^-5 M by force transduction assay relative to untreated control (reference value: 100%). In kind it is functional, Cavia porcellus, Papillary muscle.
Assay [21] in a line: Vasodilatory activity in human vena saphena magna assessed as reduction in phenylephrine-induced smooth muscle contraction at 100 uM relative to baseline contraction. In kind it is functional. Set-up: scale not given: the % may be the effect or the level left. In outline: (§1)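 Saphenous vein rings came from 37 CABG patients. They were bathed in Tyrode's solution (mM: NaCl 137, KCl 5.4, CaCl2 1.8, MgCl2 0.9, Tris HCl 10, glucose 5; pH 7.4), equilibrated 45–60 min and washed every 15 min. Rings were precontracted with 10^-4 M phenylephrine, then given cumulative test agent at 10^-7 to 10^-4 M. Isometric relaxation was recorded, as means ± SE.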

The nature of assay [22]: Vasodilatory activity in human vena saphena magna assessed as reduction in phenylephrine-induced smooth muscle contraction at 0.1 uM. Set-up: scale not given: the % may be the effect or the level left. In kind it is functional. In outline: as §1
Assay [23] can be described thus: Vasodilatory activity in human vena saphena magna assessed as relaxation of phenylephrine-induced smooth muscle contraction at 10^-7 to 10^-4 M. In kind it is functional. In outline: as §1

On to `COC(=O)C1=C(C)NC(C)=C([N+](=O)[O-])C1c1ccccc1OC(F)F` (stereo unspecified), for which the Activity in [1] is on record as 112.6%; in assay [2], 114.4%; in assay [19] it was 111%; in assay [20], 108.3%. For the same compound, the Time in assay [3] amounted to 176.7 ms; in [4], 175 ms; in assay [5] it was 178.3 ms; in assay [6] it was 178.3 ms; in assay [7], 148.5 ms; in assay [8] it was 147 ms. The Time in [9] came to 149 ms; in assay [10] it was 144.8 ms; in assay [11] it was 109.2 ms; in assay [12], 110.8 ms; in [13], 110.3 ms; in assay [14] it was 101.7 ms. Besides, the Time is 53.8 ms in assay [15], 55.3 ms in assay [16], 54.5 ms in [17] and 51.3 ms in assay [18].

In the case of `COC(=O)C1=C(C)NC=C([N+](=O)[O-])C1c1ccccc1C(F)(F)F` (stereo unspecified), the Activity is 98.5% in [1], 101% in assay [2], 97.8% in [19] and 103% in assay [20]. In addition, the Time is 184 ms in assay [3]; 175.5 ms in assay [4]; 172 ms in assay [5]; 171.5 ms in [6]; 156.5 ms in assay [7]; 149.8 ms in assay [8]. The Time in [9] is 140.5 ms; in [10] it was 138 ms; in [11], 111.3 ms; in assay [12] it was 103.2 ms; in assay [13], 91.4 ms; in assay [14], 92.5 ms. Further, the Time is recorded as 47 ms in [15], 44.7 ms in assay [16], 38.5 ms in assay [17] and 40 ms in assay [18].

For the compound `COC(=O)C1=C(C)NC=C([N+](=O)[O-])C1c1ccccc1OC(F)F` (stereo unspecified), the Activity stood at 73.5% in assay [1], 78.85% in assay [2], 92.8% in [19] and 90.3% in [20]. Moreover, the Time in [3] was found to be 220 ms; in [4], 217 ms; in assay [5] it was 202 ms; in assay [6], 190 ms; in assay [7] it was 178 ms; in assay [8], 177 ms. Moreover, the Time in assay [9] is reported as 161 ms; in assay [10] it was 153 ms; in [11], 112.6 ms; in [12] it was 111.6 ms; in assay [13] it was 93.7 ms; in [14], 90.6 ms. Moreover, the Time in assay [15] was 39.5 ms; in [16], 39.5 ms; in assay [17] it was 35 ms; in assay [18], 36 ms.

As to `CCOC(=O)C1=C(C)NC2=C(C(=O)OC2)C1c1ccccc1OC(F)F` (stereo unspecified), the Activity in assay [21] was 19%; in [22], 50%. In addition, in [23], the outcome was Active.

With `CCCOCCOC(=O)C1=C(C)NC=C([N+](=O)[O-])C1c1ccc(C(F)(F)F)cc1` (stereo unspecified), the Activity in [1] amounted to 83.7%; in assay [2], 89.5%; in [19], 73%; in assay [20], 81%. Moreover, the Time worked out at 189.6 ms in assay [3]; 188 ms in [4]; 180 ms in assay [5]; 166.7 ms in assay [6]; 158.7 ms in assay [7]; 161.2 ms in [8]. Besides, the Time worked out at 149.6 ms in assay [9]; 136.6 ms in assay [10]; 101 ms in [11]; 103.3 ms in assay [12]; 96 ms in assay [13]; 91 ms in [14]. Moreover, the Time in assay [15] is 38.2 ms; in assay [16], 37.5 ms; in assay [17] it was 36 ms; in assay [18], 35 ms.

For the compound `COC(=O)C1=C(C)NC(C)=C([N+](=O)[O-])C1c1ccccc1C(F)(F)F` (stereo unspecified), the Activity in assay [1] was found to be 155%; in assay [2], 123%; in assay [21], 19%; in [22], 50%; in assay [19] it was 176%; in assay [20], 175%. In assay [23], the result was Active. In addition, the Time amounted to 223.5 ms in [3]; 217 ms in [4]; 218.2 ms in assay [5]; 220 ms in assay [6]; 133.8 ms in assay [7]; 129 ms in assay [8]. The Time is on record as 133.8 ms in assay [9]; 135.6 ms in [10]; 89 ms in assay [11]; 85.1 ms in assay [12]; 91 ms in assay [13]; 92.7 ms in [14]. Also, the Time in [15] was determined as 42.7 ms; in assay [16], 41 ms; in [17], 42 ms; in [18], 44.5 ms.
